Here are results for ten compounds from ChEMBL document CHEMBL1154046, “Synthesis of some urea and thiourea derivatives of 3-phenyl/ethyl-2-thioxo-2,3-dihydrothiazolo[4,5-d]pyrimidine and their antagonistic effects on haloperidol-induced catalepsy and oxidative stress in mice” (2009).

Experiment [1] has as its system Mus musculus. In words: Inhibition of haloperidol-induced catalepsy in Swiss albino mouse assessed as time elapsed until release of forepaw from bar at 100 mg/kg, […] 30 min prior to haloperidol challenge measured after 60 mins by bar test. The following applies: route intraperitoneal, in the assay text read “ip” for “po”. Format: functional. The method in brief: (§1)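 Adult male pathogen-free Swiss albino mice (18–25 g), n = 5 per group, each used once. Compounds at 100 mg/kg i.p. were given as a suspension in 0.5% gum acacia 30 min before haloperidol 5 mg/kg i.p. Forepaws were placed on a horizontal bar 9 cm high, and descent time was recorded every 30 min for 3 h. Testing ran at 23 ± 1 °C under 20 lux. Values are mean ± S.E.M.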

The test system of experiment [2] is Mus musculus. The experiment can be described thus: Inhibition of haloperidol-induced catalepsy in Swiss albino mouse assessed as time elapsed until release of forepaw from bar at 100 mg/kg, […] 30 min prior to haloperidol challenge measured after 30 mins by bar test. Format: functional. The conditions noted are these: route intraperitoneal, in the assay text read “ip” for “po”. The method in brief: as §1

Experiment [3] concerns Mus musculus. In words: Inhibition of haloperidol-induced catalepsy in Swiss albino mouse assessed as time elapsed until release of forepaw from bar at 100 mg/kg, […] 30 min prior to haloperidol challenge measured after 90 mins by bar test. In kind it is functional. The following applies: route intraperitoneal, in the assay text read “ip” for “po”. The method in brief:
as §1

Experiment [4] concerns Mus musculus. The experiment can be described thus: Inhibition of haloperidol-induced catalepsy in Swiss albino mouse assessed as time elapsed until release of forepaw from bar at 100 mg/kg, […] 30 min prior to haloperidol challenge measured after 120 mins by bar test. In kind it is functional. The conditions noted are these: route intraperitoneal, in the assay text read “ip” for “po”. In outline:
as §1

The test system of experiment [5] is Mus musculus. In words: Inhibition of haloperidol-induced catalepsy in Swiss albino mouse assessed as time elapsed until release of forepaw from bar at 100 mg/kg, […] 30 min prior to haloperidol challenge measured after 150 mins by bar test. In kind it is functional. The conditions noted are these: route intraperitoneal, in the assay text read “ip” for “po”. In outline:
as §1

Experiment [6] relates to Mus musculus. The experiment can be described thus: Inhibition of haloperidol-induced catalepsy in Swiss albino mouse assessed as time elapsed until release of forepaw from bar at 100 mg/kg, […] 30 min prior to haloperidol challenge measured after 180 mins by bar test. In kind it is functional. The conditions noted are these: route intraperitoneal, in the assay text read “ip” for “po”. In outline: as §1

Experiment [7] relates to Mus musculus. In words: Inhibition of haloperidol-induced catalepsy in Swiss albino mouse at 100 mg/kg, […] 30 min prior to haloperidol challenge by bar test relative to haloperidol control. In kind it is functional. The following applies: route intraperitoneal, in the assay text read “ip” for “po”. In outline:
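Mice received compound at 100 mg/kg i.p. (in 0.5% gum acacia) 30 min before haloperidol 5 mg/kg i.p., n = 5. The bar test was run every 30 min over 3 h, and descent times were summed as CDT [3 h]. Haloperidol CDT minus vehicle CDT was set as 100% catalepsy, and % inhibition was calculated against it.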

Experiment [8] concerns Brain. In words: Antioxidant activity against lipid peroxidation in haloperidol-stimulated Swiss albino mouse brain assessed as malonaldehyde level per mg of protein by lipid peroxidation assay (Rvb= 5.521 +/- 0.23 nmol). Format: functional, tissue-based. In outline:
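Compound was given 30 min before haloperidol 5 mg/kg i.p. Brain was homogenized in 50 mM Tris-HCl pH 7.4. Homogenate was mixed with SDS, acetic acid and 0.8% TBA, heated 1 h at 95 °C, and extracted into n-butanol/pyridine (15:1). Upper-layer A532 was converted to MDA using ε 1.56 × 10⁵, and protein was measured by Lowry. Results are nmol MDA/mg protein, n = 5.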

Experiment [9] relates to Brain. The experiment can be described thus: Antioxidant activity against GSH in haloperidol-stimulated Swiss albino mouse brain assessed as reduced glutathione level per gm of tissue (Rvb= 6.753 +/- 0.15 ug). In kind it is functional.
In experiment [10] the test system is Brain. In words: Antioxidant activity in haloperidol-stimulated Swiss albino mouse brain assessed as oxidized glutathione peroxidase level per g of protein (Rvb= 0.765+/- 0.13 U). In kind it is functional.
Experiment [11] relates to Brain. In words: Antioxidant activity in haloperidol-stimulated Swiss albino mouse brain assessed as superoxide dismutase level per mg of protein (Rvb= 0.941+/- 0.15 U). Format: functional.

In the case of `COc1ccccc1NC(=O)Nc1ncnc2c1sc(=S)n2-c1ccccc1`, the Catalepsy time (forepaw descent time) in [1] stood at 0.817 min. Also, the descent time in [2] came to 0.433 min. Moreover, the catalepsy descent time in experiment [3] was 0.95 min; in [4], 1.48 min. Moreover, the Time to forepaw release from bar in experiment [5] was determined as 1.38 min. Moreover, in experiment [6], the Catalepsy duration (time to release forepaw from bar) was determined as 1.57 min. This compound also had an inhibition (INH) in [7] of 23.4%. Besides, the Activity in experiment [8] turned out to be 3.2 nmol; in [9], 14.362 µg; in experiment [10], 1.134 U; in experiment [11], 1.992 U.

For the compound `CCn1c(=S)sc2c(NC(=O)Nc3ccccc3OC)ncnc21`, the Catalepsy time (forepaw descent time) in [1] was 0.517 min. The descent time in [2] came to 0.583 min. The catalepsy descent time is 0.667 min in [3] and 1.5 min in experiment [4]. Also, the Time to forepaw release from bar in experiment [5] stood at 2.25 min. For the same compound, the Catalepsy duration (time to release forepaw from bar) in experiment [6] amounted to 2.62 min. Moreover, the inhibition (INH) in [7] stood at 29.3%. Also, the Activity in [8] is 2.81 nmol; in experiment [9], 14 µg; in [10] it was 1.54 U; in [11], 1.81 U.

In the case of `COc1ccccc1NC(=S)Nc1ncnc2c1sc(=S)n2-c1ccccc1`, in experiment [1], the Catalepsy time (forepaw descent time) was 0.733 min. Moreover, the descent time in experiment [2] was found to be 0.417 min. Also, the catalepsy descent time in [3] is 1.3 min; in experiment [4], 1.8 min. Further, the Time to forepaw release from bar in [5] turned out to be 1.87 min. For the same compound, in experiment [6], the Catalepsy duration (time to release forepaw from bar) was determined as 1.82 min. In experiment [7], this compound returned an inhibition (INH) of 28.5%. Besides, the Activity in experiment [8] was determined as 2.75 nmol; in experiment [9] it was 14.2 µg; in [10] it was 1.6 U; in [11], 2.35 U.

For the compound `CCn1c(=S)sc2c(NC(=S)Nc3ccccc3OC)ncnc21`, in experiment [1], the Catalepsy time (forepaw descent time) stood at 0.25 min. In addition, the descent time in [2] turned out to be 0.3 min. Besides, the catalepsy descent time amounted to 0.883 min in experiment [3] and 1.25 min in experiment [4]. Besides, the Time to forepaw release from bar in experiment [5] turned out to be 1.62 min. Further, the Catalepsy duration (time to release forepaw from bar) in [6] was 2.4 min. Besides, in experiment [7], the inhibition (INH) is 23.7%. Moreover, the Activity in experiment [8] turned out to be 3.12 nmol; in experiment [9] it was 11.672 µg; in [10], 1.331 U; in [11], 1.866 U.

Turning to `CCn1c(=S)sc2c(NC(=O)Nc3ccc([N+](=O)[O-])cc3)ncnc21`, the Catalepsy time (forepaw descent time) in experiment [1] was 2.33 min. Besides, the descent time in experiment [2] turned out to be 1.67 min. Moreover, the catalepsy descent time is 3.23 min in [3] and 3.53 min in [4]. Further, the Time to forepaw release from bar in experiment [5] came to 3.5 min. Also, the Catalepsy duration (time to release forepaw from bar) in experiment [6] was found to be 3.85 min. Besides, in experiment [7], the inhibition (INH) was 68.1%.

Turning to `O=C(Nc1ccc(Cl)cc1)Nc1ncnc2c1sc(=S)n2-c1ccccc1`, the Catalepsy time (forepaw descent time) in experiment [1] worked out at 2.95 min. In experiment [2], the descent time turned out to be 1.27 min. In addition, the results for the catalepsy descent time in experiment [3] and in experiment [4] were 2.32 min and 3.42 min, respectively. In addition, the Time to forepaw release from bar in [5] was determined as 3.43 min. Moreover, the Catalepsy duration (time to release forepaw from bar) in experiment [6] turned out to be 4.03 min. This compound had an inhibition (INH) in experiment [7] of 65.3%.

For the compound `Fc1ccc(NC(=S)Nc2ncnc3c2sc(=S)n3-c2ccccc2)cc1`, in [1], the Catalepsy time (forepaw descent time) worked out at 2.15 min. Further, in [2], the descent time was determined as 1.25 min. The catalepsy descent time in experiment [3] stood at 2.75 min; in experiment [4], 3.25 min. Also, the Time to forepaw release from bar in experiment [5] was found to be 3.63 min. Further, in experiment [6], the Catalepsy duration (time to release forepaw from bar) is 3.33 min. In addition, in experiment [7], the inhibition (INH) is 61.3%.

Regarding `CCn1c(=S)sc2c(NC(=O)Nc3ccccc3Cl)ncnc21`, the Catalepsy time (forepaw descent time) in experiment [1] was determined as 2.3 min. The descent time in experiment [2] is 2.12 min. Besides, the catalepsy descent time in [3] turned out to be 2.18 min; in experiment [4], 2.62 min. The Time to forepaw release from bar in experiment [5] turned out to be 3.27 min. Moreover, the Catalepsy duration (time to release forepaw from bar) in experiment [6] stood at 3.15 min. This compound also yielded an inhibition (INH) in experiment [7] of 58.4%.

Regarding `CCn1c(=S)sc2c(NC(=S)Nc3ccccc3)ncnc21`, the Catalepsy time (forepaw descent time) in experiment [1] came out at 1.92 min. The descent time in experiment [2] amounted to 1.22 min. The values for the catalepsy descent time in experiment [3] and in [4] were 2.32 min and 2.33 min, respectively. In addition, the Time to forepaw release from bar in [5] was 2.87 min. In [6], the Catalepsy duration (time to release forepaw from bar) came to 2.85 min. The same compound showed an inhibition (INH) in experiment [7] of 50.1%.

Regarding `Fc1ccccc1NC(=S)Nc1ncnc2c1sc(=S)n2-c1ccccc1`, in experiment [1], the Catalepsy time (forepaw descent time) stood at 1.65 min. The descent time in [2] worked out at 1.3 min. Moreover, the results for the catalepsy descent time in experiment [3] and in [4] were 2.37 min and 2.67 min, respectively. In experiment [5], the Time to forepaw release from bar is 3.47 min. Further, the Catalepsy duration (time to release forepaw from bar) in [6] was found to be 4.28 min. Moreover, in experiment [7], the inhibition (INH) came to 58.8%.
